Measured values: ChEMBL document CHEMBL1129540, “Synthesis and cytotoxicity of 1,2-disubstituted naphth[2,3-d]imidazole-4,9-diones and related compounds” (1996)

Key:
Assay type in all cases: functional
RXF 393 = assay: In vitro inhibitory activity against renal RXF-393 cancer cell line; details: Homo sapiens
Outline: (§1)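 Tested in the National Cancer Institute's in vitro disease-oriented tumor cell line screen. Dose-response curves were recorded for each cell line, and values are reported as log GI50, the compound concentration that inhibits cell growth by 50%.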

UACC-62 = assay: In vitro inhibitory activity against melanoma UACC-62 cancer cell line; details: Homo sapiens; outline: as §1
K562 = assay: In vitro inhibitory activity against leukemia K-562 cancer cell line; details: Homo sapiens; outline: as §1
HOP-92 = assay: In vitro inhibitory activity against non small lung HOP-92 cancer cell line; details: Homo sapiens; outline: as §1
COLO 205 = assay: In vitro inhibitory activity against colon COLO-205 cancer cell line; details: Homo sapiens; outline: as §1
SF-539 = assay: In vitro inhibitory activity against CNS SF-539 cancer cell line; details: Homo sapiens; outline: as §1
[1] = In vitro inhibitory activity against small cell lung DMS 114 cancer cell line; details: Homo sapiens, Cancer cell lines; outline: as §1
IGROV-1 = assay: In vitro inhibitory activity against ovarain IGROV1 cancer cell line; details: Homo sapiens; outline: as §1
Malme-3M = assay: In vitro inhibitory activity against melanoma MALME-3M cancer cell line; details: Homo sapiens; outline: as §1
[2] = In vitro inhibitory activity against small cell lung DMS 273 cancer cell line; details: Homo sapiens, Cancer cell lines; outline: as §1
OVCAR-3 = assay: In vitro inhibitory activity against ovarain OVCAR-3 cancer cell line; details: Homo sapiens; outline: as §1
HCT-116 = assay: In vitro inhibitory activity against colon HCT116 cancer cell line; details: Homo sapiens; outline: as §1
HL-60 = assay: In vitro inhibitory activity against leukemia HL-60(TB) cancer cell line; details: Homo sapiens
Outline: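 Tested in the NCI in vitro disease-oriented human tumour cell line screen. Growth inhibition was read from dose-response curves and reported as log GI50, the compound concentration that inhibits cell growth by 50%.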

NCI-H522 = assay: In vitro inhibitory activity against non small lung […]H522 cancer cell line; details: Homo sapiens; outline: as §1
MCF7 = assay: In vitro inhibitory activity against breast MCF-7 cancer cell line; details: Homo sapiens; outline: as §1
U-251 = assay: In vitro inhibitory activity against CNS U-251 cancer cell line; details: Homo sapiens; outline: as §1
DU-145 = assay: In vitro inhibitory activity against prostate DU-145 cancer cell line; details: Homo sapiens; outline: as §1
MDA-N = assay: In vitro inhibitory activity against breast MDA-N cancer cell line; details: Homo sapiens; outline: as §1
PC-3 = assay: In vitro inhibitory activity against prostate PC-3 cancer cell line; details: Homo sapiens; outline: as §1
ACHN = assay: In vitro inhibitory activity against renal ACHN cancer cell line; details: Homo sapiens; outline: as §1

| Structure (SMILES) | GI50 (RXF 393) | GI50 (UACC-62) | GI50 (K562) | GI50 (HOP-92) | GI50 (COLO 205) | GI50 (SF-539) | GI50 [1] | GI50 (IGROV-1) | GI50 (Malme-3M) | GI50 [2] | GI50 (OVCAR-3) | GI50 (HCT-116) | GI50 (HL-60) | GI50 (NCI-H522) | GI50 (MCF7) | GI50 (U-251) | GI50 (DU-145) | GI50 (MDA-N) | GI50 (PC-3) | GI50 (ACHN) |
| --- | --- | --- | --- | --- | --- | --- | --- | --- | --- | --- | --- | --- | --- | --- | --- | --- | --- | --- | --- | --- |
| CCn1c(C)nc2c1C(=O)c1ccccc1C2=O | 27500 nM | 4900 nM | 1660 nM | 1620 nM | 355 nM | 2690 nM | 275 nM | 2040 nM | 2510 nM | 1660 nM | 50.1 nM | 1230 nM | 16600 nM | 240 nM | 676 nM | 1910 nM | – | – | – | – |
| CC/N=C1/C(=O)c2ccccc2C(O)=C1NC(=O)c1cc(OC)cc(OC)c1 | 324 nM | 355 nM | 490 nM | 1120 nM | 3470 nM | 1910 nM | – | 1550 nM | 776 nM | – | 525 nM | 417 nM | 407 nM | 372 nM | 372 nM | 525 nM | 2690 nM | 120 nM | 380 nM | 977 nM |
| O=C(Cc1ccccc1F)NC1=C(Cl)C(=O)c2ccccc2C1=O | 166 nM | 331 nM | 295 nM | 1100 nM | 1910 nM | 240 nM | 174 nM | 676 nM | 1700 nM | 1290 nM | 933 nM | 427 nM | 282 nM | 214 nM | – | 331 nM | – | – | – | 479 nM |
